Compound activity (PubChem BioAssay)
Most compounds without a hit are left out; they make up all but 5.9% or so of the library.
T cruzi growth-1: T. cruzi intracellular proliferation inhibitors, primary screen, cell-based, beta-gal Tulahuen parasites, NIH3T3 host, luminescence. T. cruzi beta-gal in NIH3T3, GalScreen luminescence, 90 h. inhibition, % at 8.34 µM. 77,000 tested, 5.9% active. AID 624255, 2012;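 active means mean inhibition above about 93%, with at least 55% of replicates each passing it, limit read from the data, passing the limit was not always enough; inconclusive means only one of those two conditions holds; inactive means neither condition holds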
IDH1 mut inh: inhibitors of IDH1 R132H reductase, primary screen, biochemical, plate reader, single point; Isocitrate dehydrogenase [NADP] cytoplasmic (Homo sapiens), O75874; diaphorase/resazurin fluorescence, 60 min; inhibition, % at 10 µM; 70,000 tested, 0.18% active; AID 624101, 2012; in the data active means inhibition above about 34%; inconclusive means no clear call, values can overlap the other calls; inactive means below about 11%;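 further: 0% = DMSO and 100% = no enzyme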
Target sequence (O75874 whole entry R132H): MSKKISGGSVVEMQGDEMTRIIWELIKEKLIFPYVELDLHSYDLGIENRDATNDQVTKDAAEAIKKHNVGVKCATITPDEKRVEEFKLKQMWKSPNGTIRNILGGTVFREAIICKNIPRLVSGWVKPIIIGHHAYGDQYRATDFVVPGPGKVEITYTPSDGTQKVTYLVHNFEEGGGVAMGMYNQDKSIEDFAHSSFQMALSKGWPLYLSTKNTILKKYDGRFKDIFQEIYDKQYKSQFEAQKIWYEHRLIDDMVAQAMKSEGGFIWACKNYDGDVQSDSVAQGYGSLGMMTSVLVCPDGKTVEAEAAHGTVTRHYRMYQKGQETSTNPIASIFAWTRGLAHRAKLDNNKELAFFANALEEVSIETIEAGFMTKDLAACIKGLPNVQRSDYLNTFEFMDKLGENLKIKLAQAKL
GASC1 inh: inhibitors of GASC-1 (KDM4C) histone demethylase, primary screen, biochemical, single concentration HTS. GST-KDM4C 2-372, H3K9me3 peptide, LANCE TR-FRET. 96,000 tested, 0.15% active. AID 720574, 2013. inhibition, % at 12.5 µM;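 active means mean replicate inhibition above about 25%, with at least 55% of replicates also reaching it, limit read from the data, passing the limit was not always enough; inconclusive means only one of those two conditions met; inactive means neither condition met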
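Material: GST-tagged GASC-1 (JMJD2C) catalytic fragment, aa 2-372 / Quantity: enzyme final amount 10 nM / Medium: HEPES buffer, pH 7.5, plus ascorbate / Doses: one test concentration per compound / Incubation: 30 min reaction, 60 min detection, RT / Measured by: LANCE TR-FRET / Read-out: inhibition from TR-FRET ratio decrease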
Pf Dd2 inh: P. falciparum Dd2 growth inhibitors, primary screen, SYBR Green fluorescence, single dose replicates; 72 h; stronger effect = lower value; activity change, % at 10 µM; 94,000 tested, 2.3% active; in the data active means activity change below about -80%; inconclusive means no clear call, values can overlap the other calls
T cruzi growth-2: T. cruzi intracellular proliferation inhibitors, confirmation, cell-based, NIH3T3 host, beta-gal parasite, luminescence, cherry-pick; inhibition, % at 8.35 µM; AID 651739, 2012; shares compounds with T cruzi growth-1; 5,600 tested, 72% active; T. cruzi beta-gal in NIH3T3, GalScreen luminescence, 90 h;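 active means mean replicate inhibition above about 95% and at least 55% of replicates individually reaching it, limit read from the data; inconclusive means only one of the two criteria is met; inactive means neither criterion is met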
T cruzi growth-3: inhibitors of intracellular T. cruzi replication, confirmation, NIH3T3 host cells, beta-gal parasites, cherry-pick, set 2 | shares compounds with T cruzi growth-1 | T. cruzi beta-gal in NIH3T3, GalScreen luminescence, 90 h | inhibition, % at 2.09 µM | 5,600 tested, 21% active | AID 651740, 2012;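 active means mean inhibition above about 95%, with at least 55% of replicates also reaching it, limit read from the data; inconclusive means meets just one of the two conditions; inactive means meets neither condition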;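 further: plate controls were neutral control median for no effect and positive control median for full effect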
3T3 cytotox: cytotoxicity in mouse NIH/3T3 fibroblasts, confirmation, cytotoxicity control for T. cruzi proliferation inhibitor project, cell-based, cherry-pick, single point; NIH/3T3 viability, CellTiter-Glo ATP luminescence, 90 h; 5,600 tested, 14% active; cytotoxicity (signal decrease), % at 8.35 µM; shares compounds with T cruzi growth-1;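 active means mean signal decrease across replicates above about 35% based on untreated-well scatter, with enough replicates individually passing, limit read from the data; inconclusive means no rule stated though some were filed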;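 further: 0% = median of neutral control wells and 100% = median of positive control wells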
3T3 cytotox 2: NIH/3T3 fibroblast cytotoxicity, confirmation, cytotoxicity control, cell-based, cherry-pick, single point, set 2 | shares compounds with T cruzi growth-1 | NIH/3T3 viability, CellTiter-Glo ATP luminescence, 90 h | inhibition, % at 24.9 µM | 5,600 tested, 56% active | AID 651744, 2012;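 active means mean loss of cell viability signal at or above a set limit, and enough replicates individually reaching it; inconclusive means meets only the mean limit or only the replicate share; inactive means meets neither condition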;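 further: 0% = median of neutral control wells and 100% = median of positive control wells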
Numbers without * were called inactive; ? = inconclusive; . = not tested or not shown; ! = not confirmed by another sample.

SMILES	T cruzi growth-1	IDH1 mut inh	GASC1 inh	Pf Dd2 inh	T cruzi growth-2	T cruzi growth-3	3T3 cytotox	3T3 cytotox 2
CN1C(=O)c2cc(NC(=O)c3ccc(F)cc3)ccc2OC[C@H]2O[C@@H](CC(=O)NCC3CCCCC3)CC[C@H]21	101*	.	4	-3	113*	61	39*	61*
COc1cccc(-c2ccc([C@H]3[C@H](C#N)N(C(=O)Cc4ccncc4)[C@H]3CO)cc2)c1	?	.	0	?	102*	58	13	52*
COc1cccc(C(=O)Nc2ccc3c(c2)C(=O)N(C)C[C@@H](OC)[C@H](C)CN(CCc2ccccc2)[C@H](C)CO3)c1	100*	0	-1	?	104*	80	-16	-15
COc1ccc(S(=O)(=O)Nc2ccc3c(c2)CC(=O)N([C@@H](C)CO)C[C@@H](C)[C@H](CN(C)Cc2ccccc2)O3)cc1	113*	0	-1	-26	108*	89	16	23
CN1c2ccc(-c3cccc(F)c3)cc2[C@@H]2[C@@H](CCN2S(=O)(=O)c2cccc(F)c2)[C@@H]1CO	102*	.	-6	20	98*	77	59*	105*
O=C(NCC1CC1)[C@@H]1[C@@H](CO)[C@@H]2Cn3c(ccc(-c4cccnc4)c3=O)[C@@H]2N1C(=O)NC1CCCC1	?	.	3	2	-1	32	-6	15
O=C([C@@H]1[C@@H](CO)[C@@H]2Cn3c(ccc(-c4ccccc4)c3=O)[C@H]1N2Cc1cccnc1)N1CCOCC1	97*	.	0	.	-16	-6	12	-7
COc1ccc(S(=O)(=O)N(C)C[C@@H]2Oc3ncc(C#Cc4cccc(F)c4)cc3C(=O)N([C@H](C)CO)C[C@@H]2C)cc1	?	0	-3	-77	107*	77	30	48*
C[C@@H]1CN([C@@H](C)CO)S(=O)(=O)c2ccc(C#CC3CCCCC3)cc2O[C@@H]1CN(C)Cc1cccnc1	102*!	.	1	-74	113*	87	51*	105*
COc1ccc(CN(C)C[C@@H]2OCCCC[C@H](C)Oc3ccc(NC(=O)Nc4ccc(OC)cc4)cc3C(=O)N([C@@H](C)CO)C[C@@H]2C)cc1	100*	2	0	-81*	107*	-7	11	63*
O=C(NCC[C@H]1CC[C@@H](NC(=O)c2cccnc2)[C@@H](CO)O1)Nc1ccc(F)cc1	53	0	-1	-6	.	.	.	.
N#C[C@@H]1[C@H](c2ccc(C#Cc3ccccc3F)cc2)[C@H](CO)N1C(=O)C1CCC1	94	.	0	-72	.	.	.	.
COC(=O)c1sc(N2C(=O)C(=O)C(C(=O)c3ccc(OC)c(C)c3)C2c2ccco2)nc1C (stereo unspecified)	.	0	.	.	.	.	.	.
C[C@H](CO)N1C[C@H](C)[C@H](CN(C)C(=O)Nc2ccc(F)cc2)Oc2ncc(C#Cc3ccccc3)cc2C1=O	110*	.	-3	-67	80	31	57*	103*
COc1cccc(-c2ccc([C@H]3[C@H](CO)N4CCCCN(Cc5cncnc5)C[C@@H]34)cc2)c1	89	.	-1	15	.	.	.	.
